Assay results taken from PubChem BioAssay AID588399 (Southern Research Specialized Biocontainment Screening …, 2011).
Results filed as inconclusive are left out. Activity calls are given as the source filed them.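 Rule for the calls: active = toxic compounds, with cells under 80% alive at a tested dose; inconclusive = one replicate called active, the other inactive; inactive = the rest.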

System: Bladder 5637 cells viability, CellTiter-Glo, 72 h
Assay: cytotoxicity in 5637 bladder cells, dose response, cytotoxicity control for bacterial capsule biogenesis inhibitors, cell-based, set 4 (AID 588399)
Conditions: not given
Outline: (§1)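 System: 5637 bladder carcinoma cells; Times: 72 h treatment; Detection: CellTiter-Glo luminescence.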

Structure (SMILES)	CC50 [µM]
O=C(Nc1cccnc1)c1ccc2ncsc2c1	28.3
O=C(Nc1nc2ccc(OC(F)(F)F)cc2s1)c1ccc(Br)s1	24.6
COc1ccc2nc(NC(=O)c3ccc(Br)s3)[nH]c2c1	4.43
O=C(Nc1ccc(Cl)cc1)c1ccc2[nH]ccc2c1	14.1
COc1ccc2nc(NC(=O)c3cc(Br)c(Br)s3)[nH]c2c1	< 2.34

System: not listed separately
Assay: as above
Conditions: Bladder 5637 cells viability, CellTiter-Glo, 72 h; at 300 µM (top of the series)
Outline: as §1

Structure (SMILES)	viability
COc1ccc(NC(=O)c2ccc3nc[nH]c3c2)cc1	104% (inactive)
O=C(NCc1ccco1)c1ccc2nc[nH]c2c1	111% (inactive)
O=C(Nc1ccc(Br)cc1)c1ccc2ncsc2c1	142% (inactive)
O=C(Nc1ccccn1)c1ccc2nc[nH]c2c1	94.7% (inactive)
O=C(Nc1ccc(F)cc1)c1ccc2nc[nH]c2c1	83% (inactive)
